Published values from different studies.
Lines come from different studies, so protocols differ.
Target: Casein kinase II subunit alpha (CSNK2A1, Homo sapiens, UniProt P68400)

Cc1cc(NC(=O)c2cccc3cc(-c4cccc5[nH]nc(N)c45)ccc23)ccc1F  activity vs control (enzyme activity; inhibitor; 0.1 µM): 109%
CC(C)(C)c1nc2c(s1)c1nc(N)ncc1c1ccc(NS(=O)(=O)c3c(F)cccc3F)c(F)c12  remaining activity (enzyme activity; inhibitor; radiometric; 1 µM): 88%
O=C(Nc1cnc(Oc2ccc(F)cc2)nc1)N1CCc2ncccc2[C@@H]1c1ccc(F)cc1  remaining binding (cell-free assay; competition with immobilised ligand; 1 µM): 93%
Nc1nc(Nc2ccccc2)sc1C(=O)c1c(F)cccc1F  remaining activity (enzyme activity; inhibitor; 10 µM): 111%
FC(F)(F)c1ccc2c(c1)nc(-c1cccnc1)n2C1CC1  remaining binding (cell-free assay; competition with immobilised ligand; 1 µM): 100%
N#CCCc1ccc2c(c1)-c1[nH]c3ccc([N+](=O)[O-])cc3c1CC(=O)N2  remaining signal (cell-free assay; 0.5 µM): 91.2%
Cc1ccc(NC(=O)c2ccc(C)c(C(F)(F)F)c2)cc1C#Cc1nn(C2CCC(O)CC2)c2ncnc(N)c12 (stereo not shown)  remaining signal (cell-free assay; inhibitor; 10 µM): 105%
CCN(CC)CCNC(=O)c1c(C)[nH]c(/C=C2\C(=O)Nc3ccc(F)cc32)c1C  inhibition (enzyme activity; inhibitor; 0.3 µM): -7%
Cn1c2c(c3ccc(Cl)c(Cl)c31)C(C#N)C1(CCOCC1)NC2=O (stereo not shown)  ΔTm (thermal stability; DSF; 10 µM): 2.1 °C
COc1cc2ncnc(Nc3ccc(Oc4ccccc4)c(C)c3C)c2cc1OC  inhibition (enzyme activity; inhibitor; 1 µM): 5%
Cc1ccc(C(=O)Nc2ccc(CN3CCN(C)CC3)c(C(F)(F)F)c2)cc1C#Cc1cnc2cccnn12  remaining activity (enzyme activity; inhibitor; 23.5 nM): 98%
O=C(Nc1cnn(-c2csc(C(=O)NC3COC3)c2)c1)Nc1c(F)cccc1Cl  remaining activity (enzyme activity; inhibitor; 5 µM): 90.5%
C[S+]([O-])c1ccc(-c2nc(-c3ccncc3)c(-c3ccc(F)cc3)[nH]2)cc1 (stereo not shown)  remaining signal (cell-free assay; 0.5 µM): 86.2%
CN(c1ncccc1CNc1nc(Nc2ccc3c(c2)CC(=O)N3)ncc1C(F)(F)F)S(C)(=O)=O  inhibition (enzyme activity; inhibitor; 1 µM): 50.7%
COc1cc(Nc2cnc(C#N)c(O[C@H](C)CN(C)C)n2)ncc1-c1cnn(C)c1  remaining activity (enzyme activity; inhibitor; radiometric; 10 µM): 87%
CCN(CC)c1ccc(C2=NNC(=O)CC2C)cc1[N+](=O)[O-] (stereo not shown)  remaining activity (enzyme activity; inhibitor; 10 µM): 96%
Cc1ccc(Nc2nccc(N(C)c3ccc4c(C)n(C)nc4c3)n2)cc1S(N)(=O)=O  inhibition (enzyme activity; inhibitor; 10 µM): -7%
O=C1NC(=O)c2cc(Nc3ccc(F)cc3)c(Nc3ccc(F)cc3)cc21  remaining signal (cell-free assay; inhibitor; 0.5 µM): 95.7%
CN(C)C(=O)Cn1cc(-c2nc([C@@](C)(c3ccc(-c4cnc(N)nc4)cc3)C3CC3)no2)cn1  remaining binding (cell-free assay; competition with immobilised ligand; 1 µM): 88%
Cn1c2c(Cl)c(Cl)ccc2c2cc(N)[nH]c(=O)c21  ΔTm (thermal stability; DSF; 10 µM): 2.8 °C
NS(=O)(=O)c1cc(NC(=O)Cc2ccccc2)ccc1Oc1cccc(Cl)c1  remaining binding (cell-free assay; competition with immobilised ligand; 1 µM): 96%
Cn1c2c(c3ccc(Cl)c(Cl)c31)C(C#N)C1(CCCCC1)NC2=O (racemic)  ΔTm (thermal stability; DSF; 10 µM): 0.7 °C
CCCS(=O)(=O)Nc1ccc(F)c(C(=O)c2c[nH]c3ncc(-c4ccc(Cl)cc4)cc23)c1F  inhibition (enzyme activity; inhibitor; 1 µM): < 10%
COc1cccc(CNC(=O)c2nc3scc(COCc4ccc(C(=O)O)cc4)c3c(=O)[nH]2)c1  remaining binding (cell-free assay; competition with immobilised ligand; 1 µM): 90.7%
Cn1c2c(c3ccc(Cl)c(Cl)c31)C(C#N)C(C)(C)NC2=O (stereo not shown)  ΔTm (thermal stability; DSF; 10 µM): 2.6 °C
O=C(N1CCS(=O)(=O)CC1)N1C[C@H](c2ccc(OC(F)(F)F)cc2)C[C@H](c2nc(C3CC3)no2)C1  remaining binding (cell-free assay; competition with immobilised ligand; 1 µM): 100%
Cc1ccc(C(=O)NCc2ccsc2)cc1C#Cc1cn(C(C)C)c2ncnc(N)c12  activity vs control (enzyme activity; inhibitor; 1 µM): 94%
O=C(Nc1ccc(Oc2ccc(F)cc2)cc1)N1CCc2ncccc2[C@H]1c1ccc(F)cc1  remaining binding (cell-free assay; competition with immobilised ligand; 1 µM): 99%
CC(C)(O)[C@H]1CC[C@H](Nc2ccc3ncc(-c4cccc(C(F)(F)F)c4)n3n2)CC1  remaining activity (enzyme activity; inhibitor; 1 µM): 61%
C[C@@H]1CN(c2cc(-c3n[nH]c4ccc(OC5(C)CC5)cc34)ncn2)C[C@H](C)O1  remaining binding (cell-free assay; competition with immobilised ligand; 0.1 µM): 66%
Oc1cccc(-c2nc(N3CCOCC3)c3oc4ncccc4c3n2)c1  remaining activity (enzyme activity; inhibitor; 10 µM): 102%
